Screening data deposited in PubChem by several laboratories.
Compounds with a hit are over-represented: about 4% of the library has one in this group of screens.
TAAR1 antagonist = human TAAR1 antagonism; CHO RD-HGA16 TAAR1, Fluo-8 calcium fluorescence, antagonist; inhibition, % at 3 µM; 360,000 compounds, 1.5% hits;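 active = inhibition above a per-plate cutoff, the mean inhibition of test compounds on that plate plus 3 SD, cut at about 49% in these data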;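 also: 0% = DMSO plus EC80 beta-PEA response and 100% = DMSO alone without agonist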
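Test system: hTAAR1-expressing CHO RD-HGA16 cells, Gα16-coupled; Probe or stimulus: EC80 β-phenethylamine stimulus; Compound dosing: single nominal final test compound concentration of 3 µM; Timing: 140 s kinetic read after compound, 140 s after agonist; Signal: Fluo-8 calcium-sensitive fluorescence; Measure: % inhibition of agonist calcium response; Controls: DMSO and EC80 PEA controls.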
MPTP inh = blocks calcium-induced mitochondrial swelling | isolated mouse mitochondria, Ca2+ swelling absorbance, 30 min | inhibition, % at 10 µM | 360,000 compounds, 1.4% hits | AID 602449;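 active = inhibition of 50% or more, scaled per plate between neutral and stimulator controls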;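 also: 0% = DMSO wells given calcium and 100% = 1 mM EGTA wells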
GPR7 antag = human neuropeptides B/W receptor 1 antagonism | GPR7-expressing cells, fluorescence antagonist assay | inhibition, % at 4.4 µM | 290,000 compounds, 1.1% hits | AID 1861; in the data active = inhibition above about 16%, passing the limit was not always enough;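 also: cells stimulated with the agonist NPW; 0% = agonist with vehicle and 100% = vehicle without agonist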
DAGLB inhibitor = diacylglycerol lipase beta (human) inhibition; Q8NCG7; HEK293T DAGLB membrane lysate, EnzChek fluorogenic substrate; inhibition, % at 5.17 µM; 340,000 compounds, 0.059% hits; AID 504411; in the data active = inhibition above about 34%;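 also: 0% = enzyme with vehicle and 100% = wells lacking enzyme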
Target sequence (Q8NCG7 whole entry, looked up): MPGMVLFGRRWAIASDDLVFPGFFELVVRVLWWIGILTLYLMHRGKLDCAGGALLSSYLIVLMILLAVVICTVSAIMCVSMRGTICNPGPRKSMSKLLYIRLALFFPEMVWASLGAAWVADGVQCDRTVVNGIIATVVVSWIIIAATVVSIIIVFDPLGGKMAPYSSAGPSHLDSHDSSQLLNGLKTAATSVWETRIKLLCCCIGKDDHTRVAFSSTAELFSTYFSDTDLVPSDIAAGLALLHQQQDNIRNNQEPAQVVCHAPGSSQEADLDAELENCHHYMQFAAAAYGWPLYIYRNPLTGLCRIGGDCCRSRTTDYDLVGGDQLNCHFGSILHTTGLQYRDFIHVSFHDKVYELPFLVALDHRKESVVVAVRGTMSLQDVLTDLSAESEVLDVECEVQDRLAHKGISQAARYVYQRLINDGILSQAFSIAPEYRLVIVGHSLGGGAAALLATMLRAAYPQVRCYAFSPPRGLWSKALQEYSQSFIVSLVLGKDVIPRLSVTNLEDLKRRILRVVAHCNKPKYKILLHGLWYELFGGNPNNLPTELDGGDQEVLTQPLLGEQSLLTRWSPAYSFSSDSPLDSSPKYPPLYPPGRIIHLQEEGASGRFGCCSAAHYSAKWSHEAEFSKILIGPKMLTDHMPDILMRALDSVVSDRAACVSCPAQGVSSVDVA
TAAR1 agonist = human TAAR1 agonism | CHO RD-HGA16 TAAR1, Fluo-8 calcium fluorescence; vehicle wells 0%, saturating PEA agonist 100% | activation, % at 3 µM | 360,000 compounds, 0.99% hits | AID 624467;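 active = activation above the mean activation of all test compounds in the run plus 3 SD, cut at about 38% in these data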
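Test system: RD-HGA16 (CHO) cells co-expressing Gα16 and hTAAR1 | Doses: Single dose, 3 µM | Schedule: 17-24 h seeding, 75 min 37 °C dye, 30 min RT | Evaluation: % activation from peak over basal fluorescence ratio, DMSO-to-PEA scaled | Technique: Kinetic Fluo-8 calcium fluorescence | Benchmarks: Low control DMSO, high control PEA (EC100)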
MPTP counter = Rhodamine 123 counter-screen of mitochondrial pore hits | shares compounds with MPTP inh | isolated mitochondria, membrane potential, Rhodamine 123 fluorescence | inhibition, % at 10 µM | 5,000 compounds, 78% hits | AID 624504; in the data active = inhibition above about 22%;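 also: 0% = DMSO vehicle and 100% = positive control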
MPTP abs DR = MPTP inhibition, dose response swelling confirmation. shares compounds with MPTP inh. isolated mitochondria swelling, absorbance. IC50, µM. 780 compounds, 58% hits. AID 651561; in the data active = IC50 below about 20 µM
MPTP counter DR = MPTP inhibitor counter-screen activity, dose response. shares compounds with MPTP inh. isolated mitochondria counterscreen, fluorescence read-out. IC50, µM. 780 compounds, 49% hits; in the data active = IC50 below about 80 µM
Active calls of the source: *; . = no result shown.

SMILES	TAAR1 antagonist	MPTP inh	GPR7 antag	DAGLB inhibitor	TAAR1 agonist	MPTP counter	others
O=[N+]([O-])c1ccc2c(c1)C(=NO)c1cc(Cl)c(Cl)cc1-2	-19.8	60.8*	.	-3.9	-1.5	36.3*
CC(=O)c1ccc(N2CCN(S(=O)(=O)c3ccc4c(c3)CC(C)N4C(C)=O)CC2)cc1 (stereo unspecified)	-3.5	11.4	21.7	-1.8	5.4	.
CN(Cc1ccccc1)Cc1cc(=O)oc2ccc3ccccc3c12	6.8	0.1	.	.	0.3	.
COc1ccc(S(=O)(=O)NC(=O)C2(C)CCN2C(=O)C2(c3ccc(Cl)cc3)CCC2)cc1 (stereo unspecified)	0.6	-0.2	.	.	0.2	.
CC1(C)CC(=O)C/C(=N/NC(=O)COc2ccc(Cl)cc2Cl)C1	-14.4	-2.8	-13.2	-4.8	0.4	.
OC(CNCc1ccc(Cl)cc1)(c1ccccc1)c1ccc(F)cc1 (stereo unspecified)	-16.3	73.0*	1.7	-10.5	1.1	12.9	MPTP abs DR=18.5*;MPTP counter DR=24.5*
CSC1=NSC2=NC(=O)/C(=C/c3coc4ccccc4c3=O)C(=N)N12	104.4*	95.2*	6.8	-66.4	374.6*	80.0*
O=c1oc2ccccc2c(Nc2cccc3ccccc23)c1[N+](=O)[O-]	6.4	66.8*	-11.3	12.1	-2.1	79.5*
NS(=O)(=O)c1ccc(NC(=S)Nc2ccc(F)c(F)c2)cc1	-7.0	67.3*	3.3	-1.6	5.7	67.9*
Cc1ccc(C(=O)NCCN2CCC(n3c(=O)[nH]c4ccccc43)CC2)cc1	-4.8	-0.7	.	.	3.6	.
COC(=O)C1=C(C)N(Cc2cccc(C(F)(F)F)c2)C(=NCc2ccc(OC)cc2)NC1c1ccccc1C(F)(F)F (stereo unspecified)	5.7	.	.	.	5.7	.
COc1ccc(C(=O)CSc2nc3ccc([N+](=O)[O-])cc3[nH]2)cc1	47.3	99.3*	5.2	-4.8	9.0	85.6*
O=C(Nc1ccncc1)Nc1ccc(F)c(Cl)c1	19.4	91.8*	3.0	-1.8	49.2*	107.2*
CCc1ccccc1N(CC(=O)NC1CCCCC1)C(=O)CCCC(=O)Nc1ccccn1	2.2	-0.6	6.6	-0.7	3.9	.
CCOC(=O)C1(CCOc2ccccc2)CCN(Cc2cccs2)CC1	-4.9	51.9*	0.3	-6.7	6.2	8.3	MPTP abs DR=17*;MPTP counter DR=47.9*
O=C(Nc1ccc([N+](=O)[O-])cc1)c1cc(Cl)sc1Cl	-30.6	89.4*	-15.1	-2.7	-1.2	85.3*
Cc1csc(=O)n1CCC(=O)OCC(=O)NCc1ccccc1	-9.6	0.3	.	-1.5	1.9	.
CCC(=NC(C)c1ccccc1)c1c(O)n(C)c(=O)n(C)c1=O (stereo unspecified)	33.6	67.0*	0.3	-4.3	11.4	33.0*
CSc1cccc(NC(=O)NCc2cccc(CNC(=O)Nc3cccc(SC)c3)c2)c1	-16.4	68.1*	-11.5	7.0	2.2	63.0*
Cc1nn(-c2ccccc2)c2c1C(c1cccs1)C(C#N)=C(N)O2 (stereo unspecified)	.	75.3*	-2.4	10.9	.	7.2
COc1ccc(NC(=O)c2ccccc2)c([N+](=O)[O-])c1	-12.4	0.2	-4.8	-5.7	4.3	.
CCOC(=O)c1ccc(NC(=O)Nc2ccc(OC)c(OC)c2)cc1	24.8	64.6*	-9.8	0.2	20.6	69.0*
O=C(CSc1nnnn1C1CC2CCC1C2)Nc1ccnc2ccccc12 (stereo unspecified)	52.2*	98.2*	23.1*	-2.8	25.2	100.7*
O=C(NNC(=S)NCc1ccccc1)c1ccccc1OC(F)F	-4.7	1.6	-6.0	1.7	8.5	.
CCCCCCCCCn1c2c(c(=N)c3c1CCC3)CCCC2	.	103.6*	67.6*	.	.	101.2*
SMILES	TAAR1 antagonist	MPTP inh	GPR7 antag	DAGLB inhibitor	TAAR1 agonist	MPTP counter	others
O=C(C1CCC1)N1CCc2cc(S(=O)(=O)Nc3ccc4c(c3)OCCO4)ccc21	17.7	65.3*	6.4	3.5	6.3	81.3*
COc1ccc(-c2cc3c(=O)n(CC(=O)NCCCN4CCN(Cc5ccccc5)CC4)ncn3n2)cc1	-7.8	91.0*	5.3	-2.5	0.2	51.3*
COc1ccc(C(CNS(=O)(=O)c2cccc(F)c2)N2CCCC2)cc1 (stereo unspecified)	3.5	-1.3	.	-0.5	4.3	.
CC(=O)c1ccc(N2CCN(CC(O)COC(c3ccccc3)c3ccccc3C)CC2)cc1 (stereo unspecified)	35.4	1.4	15.2	1.2	3.8	.
Nc1cc(OC(=O)c2ccc(F)cc2)nn1S(=O)(=O)c1ccc(F)cc1	-16.9	-1.9	14.2	2.4	2.7	.
CC(C)C[C@H](NC(=O)C1CCCC1)C(=O)N1CCC[C@H]1C(=O)NCc1ccccc1	-31.7	.	.	.	0.1	.
CC1=C(C(=O)N(C)C)CC(CC(=O)NC(c2ccccc2)c2ccccc2)C(=O)N1Cc1ccc(F)cc1 (stereo unspecified)	0.9	0.2	.	-2.5	0.1	.
CC1=C(C(=O)N(C(C)C)C(C)C)CC(CC(=O)NC2CCCCC2)C(=O)N1Cc1ccc(F)cc1 (stereo unspecified)	-7.0	0.8	.	.	-1.1	.
O=C(Nc1ccc(Cl)c(Cl)c1)N1CCSC1c1ccco1 (stereo unspecified)	18.8	91.8*	10.4	-3.3	11.8	91.0*
CC(C)CSC1=NSC2=NC(=O)/C(=C\c3cccs3)C(=N)N12	-5.9	100.2*	-1.6	25.9	7.9	93.2*
Cc1c(NC(=O)c2nn(C(C)C)c(=O)c3ccccc23)c(=O)n(-c2ccccc2)n1C	5.2	-0.8	.	0.1	-0.4	.
COc1cccc(OC)c1C(=O)Nc1cccc(S(=O)(=O)Nc2ccccc2Cl)c1	6.9	-0.6	.	-0.5	4.7	.
CCCCC(=O)N(C)c1c(CC)nc2c(OCc3cc(Cl)cc(Cl)c3)cccn12	14.1	0.0	.	.	3.9	.
O=C(Nc1cccc(Cl)c1N1CCCC1)c1ccc([N+](=O)[O-])o1	-16.7	0.3	-12.0	-4.1	2.4	.
COCc1c(C#N)c(NCCc2ccccc2)nc(C)c1[N+](=O)[O-]	-6.7	14.0	1.5	-9.4	0.3	.
COc1cccc(NC(=O)Nc2ccc3c(c2)N(C)C(=O)CS3)c1	68.6*	88.1*	6.8	1.3	22.8	78.3*
OC(Cn1nnc2ccccc21)Cn1c(C(F)(F)F)nc2ccccc21 (stereo unspecified)	1.8	2.2	0.1	1.3	5.3	.
COc1ccccc1Oc1ccc(S(=O)(=O)NCc2ccccn2)cc1	23.8	70.1*	-2.9	-1.8	4.4	37.8*
CCOC(=O)C1(CCCc2ccccc2)CCN(Cc2nccn2CC)CC1	19.7	56.3*	18.9	-4.6	13.4	40.0*
COC(=O)C[C@@H]1CC[C@@H](NS(=O)(=O)c2ccccc2OC)[C@@H](CO)O1	-19.6	-0.8	.	.	0.3	.
O=C(Nc1ccc(Cl)cc1)Nc1cc([N+](=O)[O-])ccc1F	11.3	93.0*	-6.5	0.1	7.2	93.0*
CN(C)Cc1ccccc1Sc1cccc2ccccc12	10.6	66.5*	5.2	0.4	6.4	5.8	MPTP abs DR=11.2*;MPTP counter DR=60.9*
